Reference: PMC5788303 (Journal of medicinal chemistry, 2017)

Assays:
[1] = In situ mouse brain perfusion; assay type: in vivo
Outline: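 Adult male mice, 25 ± 5 g, anaesthetised with i.p. ketamine 120 mg/kg plus xylazine. Right external carotid ligated; right common carotid cannulated with a 100 IU/mL heparin-filled catheter. Perfused with 100 μM test compound at 37 °C and 2.5 mL/min for 60 s, then washed 2 s with 4 °C drug-free buffer. Brain level measured (detection limit 5 pmol/g).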

native AMPA receptors = experiment: Radioligand binding at native AMPA receptors; conditions: read-out: AMPA IC50; [3H]AMPA, rat synaptosomes
Outline: (§1)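 Native receptors in rat brain synaptosomes: AMPA labelled with [3H]AMPA, KA with [3H]KA, NMDA with [3H]CGP-39653. Recombinant homomeric rat GluK1-3 labelled with [3H]KA. IC50 and Ki values derived from displacement data.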

native KA receptors = experiment: Radioligand binding at native KA receptors; conditions: [3H]KA, rat synaptosomes
Outline: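 Native kainate receptors in rat brain synaptosomes were labelled with [3H]KA, and displacement by the test compound was measured. IC50 and Ki values were derived from the binding data.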

iGluRs = experiment: Binding affinity at iGluRs; design: species or system rat; conditions: native iGluRs and homomeric GluK1-3
Outline: as §1

Slc7a5 (Lat1) = experiment: Transporter protein expression by SRM/MRM LC-MS/MS, Slc7a5; assay type: cell-based, mouse; conditions: 10 μM, 48 h, HCC cell crude membrane fraction
GluN1/GluN2B = GluN1/GluN2B (Rattus norvegicus, UniProt Q00960); experiment: Two-electrode voltage-clamp electrophysiology, Xenopus oocytes, GluN1/GluN2B; assay type: biochemical; conditions: 100 μM glycine and 3 μM Glu
Outline: (§2)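 Rat GluN1 and GluN2A-D cRNAs injected 1:2 into Xenopus oocytes, held at 18 °C in Barth's solution. Recorded at room temperature 2–6 days later in 90 mM NaCl, 1 mM KCl, 10 mM HEPES, 0.5 mM BaCl2, 0.01 mM EDTA (pH 7.4), −40 mV. Currents evoked by 100 μM glycine plus Glu: 10 μM (2A), 3 μM (2B, 2C), 1 μM (2D). Per-oocyte Hill fits, mean ± SEM.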

GluN1/GluN2A = GluN1/GluN2A (Rattus norvegicus, UniProt Q00959); experiment: Two-electrode voltage-clamp electrophysiology, Xenopus oocytes, GluN1/GluN2A; assay type: biochemical; conditions: 100 μM glycine and 10 μM Glu
Outline: as §2

GluN1/GluN2C = GluN1/GluN2C (Rattus norvegicus, UniProt Q00961); experiment: Two-electrode voltage-clamp electrophysiology, Xenopus oocytes, GluN1/GluN2C; assay type: biochemical; conditions: 100 μM glycine and 3 μM Glu
Outline: as §2

[2] = In vivo pharmacokinetics in mice, 10 mg/kg i.p.; design: species or system mouse
GluN1/GluN2D = GluN1/GluN2D (Rattus norvegicus, UniProt Q62645); experiment: Two-electrode voltage-clamp electrophysiology, Xenopus oocytes, GluN1/GluN2D; assay type: biochemical; conditions: 100 μM glycine and 1 μM Glu
Outline: as §2

Slc2a1 (Glut1) = experiment: Transporter protein expression by SRM/MRM LC-MS/MS, Slc2a1; assay type: cell-based, mouse; conditions: 10 μM, 48 h, HCC cell crude membrane fraction
[3] = tested on: NMDA receptors in murine HCC cells; experiment: Calcium imaging of NMDA-induced Ca2+ transients in murine HCC cells; assay type: cell-based, mouse; conditions: 150 μM NMDA
Abcc4 (Mrp4) = experiment: Transporter protein expression by SRM/MRM LC-MS/MS, Abcc4; assay type: cell-based, mouse; conditions: 10 μM, 48 h, HCC cell crude membrane fraction
Abcc2 (Mrp2) = experiment: Transporter protein expression by SRM/MRM LC-MS/MS, Abcc2; assay type: cell-based, mouse; conditions: 10 μM, HCC cell crude membrane fraction
Abcg2 (Bcrp) = experiment: Transporter protein expression by SRM/MRM LC-MS/MS, Abcg2; assay type: cell-based, mouse; conditions: 10 μM, 48 h, HCC cell crude membrane fraction
Abcb1 (Pgp) = experiment: Transporter protein expression by SRM/MRM LC-MS/MS, Abcb1; assay type: cell-based, mouse; conditions: 10 μM, 48 h, HCC cell crude membrane fraction
native NMDA receptors = experiment: Radioligand binding at native NMDA receptors; design: species or system rat; conditions: compared with 1l / 1n
mouse HCC cells = experiment: Anti-proliferative activity in vitro; assay type: cell-based; conditions: 72 h
Outline: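 Mouse Nras-driven p53−/− HCC cells in DMEM with 2 mM L-glutamine, 10% heat-inactivated FBS and penicillin/streptomycin. Cells seeded at 2×10^4/well on collagen-coated plates and used one day later. Test compound given at 0.1–200 μM, or at 1, 2.5, 5 and 10 μM with or without a 100 μM second test compound, for 72 h with daily medium change. Viability read by resazurin fluorescence (ex 560/em 590 nm). IC50 by nonlinear regression, mean ± SEM.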

GluN1/GluN2C, sequence (Q00961 20-1237, other chains not shown): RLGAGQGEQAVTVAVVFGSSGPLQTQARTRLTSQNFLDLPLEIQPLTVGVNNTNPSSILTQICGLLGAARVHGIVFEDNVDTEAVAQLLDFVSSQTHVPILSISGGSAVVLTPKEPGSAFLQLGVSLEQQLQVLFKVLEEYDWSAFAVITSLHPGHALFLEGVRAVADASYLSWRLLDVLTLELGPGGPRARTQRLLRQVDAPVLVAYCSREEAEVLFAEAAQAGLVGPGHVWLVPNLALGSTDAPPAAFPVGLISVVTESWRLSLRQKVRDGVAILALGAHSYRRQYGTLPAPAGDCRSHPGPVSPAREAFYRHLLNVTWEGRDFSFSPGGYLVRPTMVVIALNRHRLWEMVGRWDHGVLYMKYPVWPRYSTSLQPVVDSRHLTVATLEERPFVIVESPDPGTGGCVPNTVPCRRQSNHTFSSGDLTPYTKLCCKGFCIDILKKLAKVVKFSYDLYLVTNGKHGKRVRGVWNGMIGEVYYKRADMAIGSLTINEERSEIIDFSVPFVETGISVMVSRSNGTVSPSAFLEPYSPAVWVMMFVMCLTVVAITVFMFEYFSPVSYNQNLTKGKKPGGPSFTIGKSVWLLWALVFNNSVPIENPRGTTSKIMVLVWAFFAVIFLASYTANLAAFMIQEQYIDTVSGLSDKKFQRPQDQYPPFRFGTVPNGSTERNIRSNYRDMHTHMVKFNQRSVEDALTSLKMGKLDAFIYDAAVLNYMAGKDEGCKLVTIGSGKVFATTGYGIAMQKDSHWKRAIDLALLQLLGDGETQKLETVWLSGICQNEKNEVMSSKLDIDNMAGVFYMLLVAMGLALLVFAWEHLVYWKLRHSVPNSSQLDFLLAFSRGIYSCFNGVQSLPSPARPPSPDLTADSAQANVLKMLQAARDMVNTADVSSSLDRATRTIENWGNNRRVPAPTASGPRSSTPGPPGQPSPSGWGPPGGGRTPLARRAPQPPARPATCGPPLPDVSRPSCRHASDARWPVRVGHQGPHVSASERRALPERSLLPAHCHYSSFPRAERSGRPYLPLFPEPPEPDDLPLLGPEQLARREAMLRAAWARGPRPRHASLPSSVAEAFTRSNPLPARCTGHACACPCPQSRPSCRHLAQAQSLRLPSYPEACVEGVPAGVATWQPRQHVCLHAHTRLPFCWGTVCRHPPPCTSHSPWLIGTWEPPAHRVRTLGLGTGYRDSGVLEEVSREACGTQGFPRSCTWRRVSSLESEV
GluN1/GluN2D, sequence (Q62645 28-1323, other chains not shown): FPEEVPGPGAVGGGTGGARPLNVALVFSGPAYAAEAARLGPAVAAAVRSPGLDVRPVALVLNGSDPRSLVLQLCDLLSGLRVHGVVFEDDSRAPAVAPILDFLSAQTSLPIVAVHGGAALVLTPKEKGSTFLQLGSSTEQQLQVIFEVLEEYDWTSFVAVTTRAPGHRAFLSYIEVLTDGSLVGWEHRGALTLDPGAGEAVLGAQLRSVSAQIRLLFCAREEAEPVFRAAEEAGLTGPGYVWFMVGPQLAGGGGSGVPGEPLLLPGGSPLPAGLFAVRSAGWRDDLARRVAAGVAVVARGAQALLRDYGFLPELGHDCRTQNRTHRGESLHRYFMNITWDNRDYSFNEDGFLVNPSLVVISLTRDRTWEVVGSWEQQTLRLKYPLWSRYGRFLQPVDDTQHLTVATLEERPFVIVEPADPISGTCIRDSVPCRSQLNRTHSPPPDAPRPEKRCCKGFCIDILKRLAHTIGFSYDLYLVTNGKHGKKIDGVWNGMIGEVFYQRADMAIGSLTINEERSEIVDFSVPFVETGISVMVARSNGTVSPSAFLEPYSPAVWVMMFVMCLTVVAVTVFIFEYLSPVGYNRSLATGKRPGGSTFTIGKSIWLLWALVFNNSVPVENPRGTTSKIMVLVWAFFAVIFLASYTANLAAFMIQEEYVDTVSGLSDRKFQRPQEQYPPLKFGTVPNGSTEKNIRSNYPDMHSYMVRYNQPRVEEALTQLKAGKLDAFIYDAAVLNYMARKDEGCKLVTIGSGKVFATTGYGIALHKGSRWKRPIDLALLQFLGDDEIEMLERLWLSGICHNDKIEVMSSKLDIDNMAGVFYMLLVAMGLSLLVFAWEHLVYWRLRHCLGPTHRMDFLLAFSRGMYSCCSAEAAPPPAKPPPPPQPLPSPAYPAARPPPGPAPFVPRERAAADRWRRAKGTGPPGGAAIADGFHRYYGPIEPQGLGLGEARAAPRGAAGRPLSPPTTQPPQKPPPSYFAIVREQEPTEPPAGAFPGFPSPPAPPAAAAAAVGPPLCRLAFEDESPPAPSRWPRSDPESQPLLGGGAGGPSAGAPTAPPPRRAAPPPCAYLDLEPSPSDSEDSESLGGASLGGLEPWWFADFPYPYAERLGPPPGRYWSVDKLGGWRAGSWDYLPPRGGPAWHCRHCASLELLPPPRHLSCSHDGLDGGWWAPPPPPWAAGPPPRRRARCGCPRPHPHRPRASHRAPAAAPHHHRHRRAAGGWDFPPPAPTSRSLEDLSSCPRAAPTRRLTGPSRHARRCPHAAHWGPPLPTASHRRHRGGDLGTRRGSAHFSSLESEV
GluN1/GluN2B, sequence (Q00960 27-1482, other chains not shown): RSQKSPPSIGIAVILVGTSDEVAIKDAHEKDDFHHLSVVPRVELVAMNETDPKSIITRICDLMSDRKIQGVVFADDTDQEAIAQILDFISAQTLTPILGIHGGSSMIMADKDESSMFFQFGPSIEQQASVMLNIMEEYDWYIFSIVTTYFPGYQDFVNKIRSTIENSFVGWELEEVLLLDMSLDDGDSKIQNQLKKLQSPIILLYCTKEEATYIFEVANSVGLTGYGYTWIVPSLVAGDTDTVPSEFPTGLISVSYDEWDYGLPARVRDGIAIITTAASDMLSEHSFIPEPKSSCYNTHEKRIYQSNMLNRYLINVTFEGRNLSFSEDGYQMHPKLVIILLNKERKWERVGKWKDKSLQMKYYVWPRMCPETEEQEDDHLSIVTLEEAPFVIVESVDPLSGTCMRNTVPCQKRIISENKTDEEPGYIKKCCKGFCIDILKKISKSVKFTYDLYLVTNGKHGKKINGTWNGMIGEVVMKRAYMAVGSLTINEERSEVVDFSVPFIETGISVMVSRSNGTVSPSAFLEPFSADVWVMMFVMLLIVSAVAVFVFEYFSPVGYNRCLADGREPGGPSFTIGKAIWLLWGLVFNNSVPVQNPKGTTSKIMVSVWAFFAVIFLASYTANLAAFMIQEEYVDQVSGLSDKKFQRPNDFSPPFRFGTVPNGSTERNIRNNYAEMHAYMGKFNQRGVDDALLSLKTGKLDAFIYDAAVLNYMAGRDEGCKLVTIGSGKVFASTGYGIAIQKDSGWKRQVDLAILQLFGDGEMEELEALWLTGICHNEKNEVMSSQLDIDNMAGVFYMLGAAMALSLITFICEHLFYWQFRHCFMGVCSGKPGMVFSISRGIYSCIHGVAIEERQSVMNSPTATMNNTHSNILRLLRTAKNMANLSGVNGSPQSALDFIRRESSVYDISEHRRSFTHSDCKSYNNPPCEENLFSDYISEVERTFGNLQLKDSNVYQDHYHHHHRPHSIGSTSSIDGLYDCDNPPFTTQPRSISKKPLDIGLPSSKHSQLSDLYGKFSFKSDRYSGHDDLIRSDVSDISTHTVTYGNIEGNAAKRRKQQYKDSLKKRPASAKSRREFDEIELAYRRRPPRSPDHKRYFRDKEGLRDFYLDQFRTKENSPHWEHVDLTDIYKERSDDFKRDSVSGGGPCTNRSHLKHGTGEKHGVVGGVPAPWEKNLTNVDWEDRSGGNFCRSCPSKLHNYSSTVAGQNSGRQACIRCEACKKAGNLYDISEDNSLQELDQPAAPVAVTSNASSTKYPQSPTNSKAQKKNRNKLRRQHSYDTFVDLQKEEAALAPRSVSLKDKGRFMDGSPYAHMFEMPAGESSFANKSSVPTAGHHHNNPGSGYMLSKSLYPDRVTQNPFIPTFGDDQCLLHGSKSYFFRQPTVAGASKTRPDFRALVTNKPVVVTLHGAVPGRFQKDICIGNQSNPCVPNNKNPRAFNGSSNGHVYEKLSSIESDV

Structure (SMILES): O=C(O)c1cccc([C@H]2CCN[C@@H]2C(=O)O)c1 [1a, (2S,3R)-3-(3-Carboxyphenyl)pyrrolidine-2-Carboxylic Acid]
- BBB penetration ([1]; mouse in situ brain perfusion): does not penetrate the BBB

Structure (SMILES): Cl.O=C(O)[C@H]1NCC[C@@H]1c1cccc(Cl)c1 [1d, (2S,3R)-2-Carboxy-3-(3-chlorophenyl)pyrrolidin-1-ium chloride]
- IC50 (native AMPA receptors): > 100 µM
- KA IC50 (native KA receptors): >100 µM

Structure (SMILES): Cl.O=C(O)[C@H]1NCC[C@@H]1c1cccc(C(F)(F)F)c1 [1e, (2S,3R)-2-Carboxy-3-(3-(trifluoromethyl)phenyl)pyrrolidin-1-ium chloride]
- IC50 (native AMPA receptors): > 100 µM
- KA IC50 (native KA receptors): >100 µM

Structure (SMILES): Cl.Cl.Nc1cccc([C@H]2CCN[C@@H]2C(=O)O)c1 [1f, (2S,3R)-3-(3-Aminophenyl)pyrrolidine-2-carboxylic acid dihydrochloride]
- IC50 (native AMPA receptors): > 100 µM
- KA IC50 (native KA receptors): >100 µM

Structure (SMILES): Cl.N#Cc1cccc([C@H]2CCN[C@@H]2C(=O)O)c1 [1g, (2S,3R)-3-(3-Cyanophenyl)pyrrolidine-2-carboxylic acid hydrochloride]
- IC50 (native AMPA receptors): > 100 µM
- KA IC50 (native KA receptors): >100 µM

Structure (SMILES): Cl.NC(=O)c1cccc([C@H]2CCN[C@@H]2C(=O)O)c1 [1h, (2S,3R)-3-(3-Carbamoylphenyl)-2-carboxypyrrolidin-1-ium chloride]
- IC50 (native AMPA receptors): > 100 µM
- IC50 or Ki at the iGluRs (iGluRs): > 100 µM
- KA IC50 (native KA receptors): >100 µM

Structure (SMILES): Cl.O=C(O)[C@H]1NCC[C@@H]1c1cccc(B(O)O)c1 [1i, (2S,3R)-3-(3-Boronophenyl)pyrrolidine-2-carboxylic acid hydrochloride]
- IC50 (native AMPA receptors): > 100 µM
- IC50 or Ki at the iGluRs (iGluRs): > 100 µM
- KA IC50 (native KA receptors): >100 µM

Structure (SMILES): O=C(O)[C@H]1NCC[C@@H]1c1ccc(O)c(O)c1 [1j, (2S,3R)-3-(3,4-Dihydroxyphenyl)pyrrolidine-2-carboxylic acid]
- IC50 (native AMPA receptors): > 100 µM
- KA IC50 (native KA receptors): >100 µM

Structure (SMILES): O=C(O)c1cc([C@H]2CCN[C@@H]2C(=O)O)ccc1F [1k, (2S,3R)-2-Carboxy-3-(3-carboxy-4-fluorophenyl)pyrrolidin-1-ium chloride]
- IC50 (native AMPA receptors): > 100 µM

Structure (SMILES): Cl.O=C(O)c1cc([C@H]2CCN[C@@H]2C(=O)O)ccc1Cl [1l, (2S,3R)-3-(3-Carboxy-4-chlorophenyl)pyrrolidine-2-carboxylic acid hydrochloride]
- Slc7a5 (Lat1) protein expression level (Slc7a5 (Lat1)): 5.72± 1.61 fmol/μg of total protein
- nH (Hillslope) (GluN1/GluN2B): 1.3
- IC50 (native AMPA receptors): > 100 µM
- brain concentration following perfusion ([1]; perfusion with 100 μM of the compound, detection limit of analytical method): < 5 pmol/g
- nH (Hillslope) (GluN1/GluN2A): 1.3
- nH (Hillslope) (GluN1/GluN2C): 1.0
- changes in the behavior of the mice after injection ([2]; 10 mg/kg i.p.): no observable changes in the behavior
- brain concentration ([2]; 30 min after 10 mg/kg i.p.): 0.3 nmol/g
- brain concentration ([2]; 60 min after 10 mg/kg i.p.): 0.1 nmol/g
- nH (Hillslope) (GluN1/GluN2D): 1.3
- Slc2a1 (Glut1) protein expression level (Slc2a1 (Glut1)): 13.2± 0.53 fmol/μg of total protein
- inhibition of NMDA-induced intracellular Ca2+ transients ([3]; compound at 25 and 41 μM): inhibit NMDA activation significantly
- Abcc4 (Mrp4) protein expression level (Abcc4 (Mrp4)): 0.27 ± 0.04 fmol/μg of total protein
- Abcc2 protein expression (Abcc2 (Mrp2)): below the lower limit of quantification
- Abcg2 (Bcrp) protein expression level (Abcg2 (Bcrp)): 1.24± 0.13 fmol/μg of total protein
- KA IC50 (native KA receptors): >100 µM
- Abcb1 (Pgp) protein expression level (Abcb1 (Pgp)): 0.39± 0.06 fmol/μg of total protein

Structure (SMILES): Cc1ccc([C@H]2CCN[C@@H]2C(=O)O)cc1C(=O)O.Cl [1m, (2S,3R)-3-(3-Carboxy-4-methylphenyl)pyrrolidine-2-carboxylic acid hydrochloride]
- IC50 (native AMPA receptors): > 100 µM
- drop in binding affinity for native NMDA receptors (native NMDA receptors): 30 fold
- KA IC50 (native KA receptors): >100 µM

Structure (SMILES): Cl.O=C(O)c1cc([C@H]2CCN[C@@H]2C(=O)O)ccc1Br [1n, (2S,3R)-3-(3-Carboxy-4-bromophenyl)pyrrolidine-2-carboxylic acid hydrochloride]
- IC50 (native AMPA receptors): > 100 µM
- KA IC50 (native KA receptors): >100 µM

Structure (SMILES): N[C@H](CCCP(=O)(O)O)C(=O)O [D-AP5, reference compound]
- inhibition of NMDA-induced intracellular Ca2+ transients ([3]; compound at 20 μM): inhibit NMDA activation significantly

Structure (SMILES): CNC(=O)c1cc(Oc2ccc(NC(=O)Nc3ccc(Cl)c(C(F)(F)F)c3)cc2)ccn1 [sorafenib]
- IC50 (mouse HCC cells; read-out: IC50 on HCC cell viability): 7.4 ± 1.7 µM
- viability at 1 µM (mouse HCC cells; read-out: cell viability): 88 ± 3%
- viability at 2.5 µM (mouse HCC cells; read-out: cell viability): 82 ± 3%
- viability at 5 µM (mouse HCC cells; read-out: cell viability): 72 ± 1%
- viability at 10 µM (mouse HCC cells; read-out: cell viability): 31 ± 2%
